Source: ChEMBL document CHEMBL1155199, “Synthesis of 6-aminomethyl derivatives of benzopyran-4-one with dual biological properties: anti-inflammatory-analgesic and antimicrobial” (Eur J Med Chem, 2009)
Values after ≈ are worked out from the molar mass of the structure shown.

How the values were obtained:
Rattus norvegicus [1] = assay: Gastrointestinal toxicity in Albino rat assessed as severity index at 60 mg/kg, po after 17 hrs relative to control; assay type: organism-based; parameters: dose 60 mg/kg, route oral; settings: in vivo
How it was run: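 Rats fasted 24 h (water allowed), then dosed orally at 60 mg/kg as a suspension in 1% methyl cellulose; controls received vehicle alone. Normal diet for 17 h after dosing. Stomach mucosa examined under a magnifying glass and scored: 0.5 redness, 1.0 spot ulcers, 1.5 haemorrhagic streaks, 2.0 ulcers >3 but <5, 3.0 ulcers >5. Severity index is the group mean score minus the control mean. Data are mean ± S.E.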

Penicillium citrinum = assay: Antifungal activity against Penicillium citrinum NCIM 768; assay type: functional
How it was run: (§1)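 Antifungal screen against R. oryza NRRL-21498 and P. citrum NCIM-768 with fluconazole as reference. Compounds that inhibited growth of one or more organisms were taken forward to MIC determination, reported in µg/mL.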

Rattus norvegicus [2] = assay: Antiinflammatory activity in Wistar albino rat assessed as inhibition of carrageenan-induced paw edema at 20 mg/kg, po administered 30 mins before carrageenan challenge measured after 2 hrs relative to ibuprofen; assay type: functional
How it was run: (§2)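 Wistar albino rats (180–200 g), either sex, randomized into groups of six. Dosed 20 mg/kg p.o.; controls received 0.5% CMC. 30 min later, 0.1 mL 0.1% carrageenan in sterile 0.9% NaCl injected subplantar into the right hind paw. Paw volume read by plethysmometer at 2 and 3 h. Expressed as % inhibition, mean ± SEM, ANOVA with post hoc test.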

Rhizopus arrhizus = assay: Antifungal activity against Rhizopus oryzae NRRL 21498; assay type: functional; how it was run: as §1
Rattus norvegicus [3] = assay: Effect on lipid peroxidation in Albino rat gastric mucosa assessed as malondialdehyde level per mg of protein at 60 mg/kg, po after 17 hrs relative to ibuprofen; assay type: ADME, organism-based; parameters: dose 60 mg/kg, route oral; settings: in vivo
How it was run: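 Lipid peroxidation measured by the Ohkawa thiobarbituric acid–MDA colorimetric method. Tubes were heated 30 min at 80 °C in a shaking water bath, chilled 10 min in ice water, and centrifuged at 3000 rpm for 15 min. Supernatant absorbance was read at 540 nm against a blank. Results are nmol MDA/mg protein, mean ± S.E.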

Rattus norvegicus [4] = assay: Antiinflammatory activity in Wistar albino rat assessed as inhibition of carrageenan-induced paw edema at 20 mg/kg, po administered 30 mins before carrageenan challenge measured after 3 hrs relative to ibuprofen; assay type: functional; how it was run: as §2
Staphylococcus aureus = assay: Antibacterial activity against Staphylococcus aureus ATCC 29737 by turbidity method; assay type: functional
Escherichia coli = assay: Antibacterial activity against Escherichia coli ATCC 8739 by turbidity method; assay type: functional
Mus musculus = assay: Analgesic activity in Swiss albino mouse assessed as protection against acetic acid-induced writhing at 20 mg/kg, po administered 1 hr before acetic acid challenge measured for 5 to 15 mins; assay type: functional
How it was run: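 Swiss albino mice (25–30 g), either sex, groups of six, habituated individually 30 min in test cage. Test agents 20 mg/kg suspended in 1.0% CMC given orally; controls received CMC only. 1 h later, 0.10 mL 1% aqueous acetic acid injected i.p. to induce writhing. Data are mean ± S.E., one-way ANOVA with post hoc test.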

In the case of `COc1ccc(-c2cc(=O)c3cc(CN4CCNCC4)ccc3o2)cc1`, the Activity (Rattus norvegicus [1]) is reported as 0.4, the MIC (Penicillium citrinum) is reported as > 100 µg/mL and the inhibition in vivo at 20 mg/kg (Rattus norvegicus [2]) is reported as 39.5%. It also gave an MIC (Rhizopus arrhizus) of 50 µg/mL (≈ 143 µM), an Activity (Rattus norvegicus [3]) of 0.599 nmol and an inhibition in vivo at 20 mg/kg (Rattus norvegicus [4]) of 68.9%. For the same compound, the MIC (Staphylococcus aureus) was 50 µg/mL (≈ 143 µM), the MIC (Escherichia coli) was 50 µg/mL (≈ 143 µM) and the Activity (Mus musculus) was 40.36%.

With `COc1ccc(-c2cc(=O)c3cc(CNc4ccc(S(N)(=O)=O)cc4)ccc3o2)cc1` the MIC (Penicillium citrinum) was 25 µg/mL (≈ 57.3 µM), the inhibition in vivo at 20 mg/kg (Rattus norvegicus [2]) was 25.3% and the MIC (Rhizopus arrhizus) was 10 µg/mL (≈ 22.9 µM). It also gave an inhibition in vivo at 20 mg/kg (Rattus norvegicus [4]) of 60.5%, an MIC (Staphylococcus aureus) of 25 µg/mL (≈ 57.3 µM) and an MIC (Escherichia coli) of 50 µg/mL (≈ 115 µM).

Compound `COc1ccc(-c2cc(=O)c3cc(CNc4ccc(S(N)(=O)=O)cc4)ccc3o2)cc1OC` has an MIC (Penicillium citrinum) of 10 µg/mL (≈ 21.4 µM), an inhibition in vivo at 20 mg/kg (Rattus norvegicus [2]) of 27.1% and an MIC (Rhizopus arrhizus) of 10 µg/mL (≈ 21.4 µM). For the same compound, the inhibition in vivo at 20 mg/kg (Rattus norvegicus [4]) was 60.5%, the MIC (Staphylococcus aureus) was 25 µg/mL (≈ 53.6 µM) and the MIC (Escherichia coli) was 10 µg/mL (≈ 21.4 µM).

`COc1ccc(-c2cc(=O)c3cc(CN4CCOCC4)ccc3o2)cc1` gave an Activity (Rattus norvegicus [1]) of 0.2, an MIC (Penicillium citrinum) of 10 µg/mL (≈ 28.5 µM) and an inhibition in vivo at 20 mg/kg (Rattus norvegicus [2]) of 62.7%. The MIC (Rhizopus arrhizus) was 10 µg/mL (≈ 28.5 µM), the Activity (Rattus norvegicus [3]) was 0.526 nmol and the inhibition in vivo at 20 mg/kg (Rattus norvegicus [4]) was 75.3%. It also gave an MIC (Staphylococcus aureus) of 10 µg/mL (≈ 28.5 µM), an MIC (Escherichia coli) of 10 µg/mL (≈ 28.5 µM) and an Activity (Mus musculus) of 50.8%.

`COc1ccc(-c2cc(=O)c3cc(CN(C)C)ccc3o2)cc1OC` gave an MIC (Penicillium citrinum) of 50 µg/mL (≈ 147 µM), an inhibition in vivo at 20 mg/kg (Rattus norvegicus [2]) of 29.8% and an MIC (Rhizopus arrhizus) of 10 µg/mL (≈ 29.5 µM). For the same compound, the inhibition in vivo at 20 mg/kg (Rattus norvegicus [4]) was 51%, the MIC (Staphylococcus aureus) was 25 µg/mL (≈ 73.7 µM) and the MIC (Escherichia coli) was 25 µg/mL (≈ 73.7 µM).

With `NS(=O)(=O)c1ccc(NCc2ccc3oc(-c4ccccc4Cl)cc(=O)c3c2)cc1` the MIC (Penicillium citrinum) was 25 µg/mL (≈ 56.7 µM), the inhibition in vivo at 20 mg/kg (Rattus norvegicus [2]) was 32.2% and the MIC (Rhizopus arrhizus) was > 100 µg/mL. It also gave an inhibition in vivo at 20 mg/kg (Rattus norvegicus [4]) of 58.2%, an MIC (Staphylococcus aureus) of 50 µg/mL (≈ 113 µM) and an MIC (Escherichia coli) of 50 µg/mL (≈ 113 µM).

`COc1ccc(-c2cc(=O)c3cc(CNc4ccc(C)cc4)ccc3o2)cc1OC` showed an MIC (Penicillium citrinum) of 25 µg/mL (≈ 62.3 µM), an inhibition in vivo at 20 mg/kg (Rattus norvegicus [2]) of 18.7% and an MIC (Rhizopus arrhizus) of 25 µg/mL (≈ 62.3 µM). The inhibition in vivo at 20 mg/kg (Rattus norvegicus [4]) was 50.8%, the MIC (Staphylococcus aureus) was 25 µg/mL (≈ 62.3 µM) and the MIC (Escherichia coli) was 50 µg/mL (≈ 125 µM).

For `O=c1cc(-c2ccccc2Cl)oc2ccc(CN3CCNCC3)cc12`, the Activity (Rattus norvegicus [1]) was 0.3, the MIC (Penicillium citrinum) was 50 µg/mL (≈ 141 µM) and the inhibition in vivo at 20 mg/kg (Rattus norvegicus [2]) was 56%. It also gave an MIC (Rhizopus arrhizus) of 50 µg/mL (≈ 141 µM), an Activity (Rattus norvegicus [3]) of 0.403 nmol and an inhibition in vivo at 20 mg/kg (Rattus norvegicus [4]) of 73.9%. The MIC (Staphylococcus aureus) was > 100 µg/mL, the MIC (Escherichia coli) was > 100 µg/mL and the Activity (Mus musculus) was 48.39%.

`COc1ccc(-c2cc(=O)c3cc(CN(C)C)ccc3o2)cc1` showed an MIC (Penicillium citrinum) of 50 µg/mL (≈ 162 µM), an inhibition in vivo at 20 mg/kg (Rattus norvegicus [2]) of 36% and an MIC (Rhizopus arrhizus) of 10 µg/mL (≈ 32.3 µM). The inhibition in vivo at 20 mg/kg (Rattus norvegicus [4]) was 53.1%, the MIC (Staphylococcus aureus) was 50 µg/mL (≈ 162 µM) and the MIC (Escherichia coli) was 50 µg/mL (≈ 162 µM).

For `COc1ccc(-c2cc(=O)c3cc(CCl)ccc3o2)cc1OC`, the MIC (Penicillium citrinum) was > 100 µg/mL, the inhibition in vivo at 20 mg/kg (Rattus norvegicus [2]) was 33.3% and the MIC (Rhizopus arrhizus) was 10 µg/mL (≈ 30.2 µM). For the same compound, the inhibition in vivo at 20 mg/kg (Rattus norvegicus [4]) was 49.4%, the MIC (Staphylococcus aureus) was 10 µg/mL (≈ 30.2 µM) and the MIC (Escherichia coli) was 50 µg/mL (≈ 151 µM).

`CN(C)Cc1ccc2oc(-c3ccccc3Cl)cc(=O)c2c1` was tested, and the MIC (Penicillium citrinum) was > 100 µg/mL, the inhibition in vivo at 20 mg/kg (Rattus norvegicus [2]) was 36.2% and the MIC (Rhizopus arrhizus) was > 100 µg/mL. The inhibition in vivo at 20 mg/kg (Rattus norvegicus [4]) was 54.3%, the MIC (Staphylococcus aureus) was > 100 µg/mL and the MIC (Escherichia coli) was 50 µg/mL (≈ 159 µM).

`O=c1cc(-c2ccccc2Cl)oc2ccc(CN3CCOCC3)cc12` showed an Activity (Rattus norvegicus [1]) of 0.1, an MIC (Penicillium citrinum) of 25 µg/mL (≈ 70.3 µM) and an inhibition in vivo at 20 mg/kg (Rattus norvegicus [2]) of 64.4%. It also gave an MIC (Rhizopus arrhizus) of 25 µg/mL (≈ 70.3 µM), an Activity (Rattus norvegicus [3]) of 0.352 nmol and an inhibition in vivo at 20 mg/kg (Rattus norvegicus [4]) of 82.5%. The MIC (Staphylococcus aureus) was 50 µg/mL (≈ 141 µM), the MIC (Escherichia coli) was > 100 µg/mL and the Activity (Mus musculus) was 54.81%.

`Cc1ccc(NCc2ccc3oc(-c4ccccc4Cl)cc(=O)c3c2)cc1` was tested, and the MIC (Penicillium citrinum) was > 100 µg/mL, the inhibition in vivo at 20 mg/kg (Rattus norvegicus [2]) was 19.8% and the MIC (Rhizopus arrhizus) was 50 µg/mL (≈ 133 µM). For the same compound, the inhibition in vivo at 20 mg/kg (Rattus norvegicus [4]) was 52.7%, the MIC (Staphylococcus aureus) was > 100 µg/mL and the MIC (Escherichia coli) was > 100 µg/mL.

`COc1ccc(-c2cc(=O)c3cc(CNc4ccc(C)cc4)ccc3o2)cc1` was tested, and the MIC (Penicillium citrinum) was > 100 µg/mL, the inhibition in vivo at 20 mg/kg (Rattus norvegicus [2]) was 18.7% and the MIC (Rhizopus arrhizus) was 50 µg/mL (≈ 135 µM). It also gave an inhibition in vivo at 20 mg/kg (Rattus norvegicus [4]) of 51%, an MIC (Staphylococcus aureus) of 50 µg/mL (≈ 135 µM) and an MIC (Escherichia coli) of 50 µg/mL (≈ 135 µM).

With `COc1ccc(-c2cc(=O)c3cc(CN4CCNCC4)ccc3o2)cc1OC` the Activity (Rattus norvegicus [1]) was 0.4, the MIC (Penicillium citrinum) was 50 µg/mL (≈ 131 µM) and the inhibition in vivo at 20 mg/kg (Rattus norvegicus [2]) was 54%. It also gave an MIC (Rhizopus arrhizus) of 25 µg/mL (≈ 65.7 µM), an Activity (Rattus norvegicus [3]) of 0.525 nmol and an inhibition in vivo at 20 mg/kg (Rattus norvegicus [4]) of 72.2%. It also gave an MIC (Staphylococcus aureus) of 25 µg/mL (≈ 65.7 µM), an MIC (Escherichia coli) of 10 µg/mL (≈ 26.3 µM) and an Activity (Mus musculus) of 45.38%.

`COc1ccc(-c2cc(=O)c3cc(CN4CCOCC4)ccc3o2)cc1OC` gave an Activity (Rattus norvegicus [1]) of 0.1, an MIC (Penicillium citrinum) of 10 µg/mL (≈ 26.2 µM) and an inhibition in vivo at 20 mg/kg (Rattus norvegicus [2]) of 61.8%. For the same compound, the MIC (Rhizopus arrhizus) was 10 µg/mL (≈ 26.2 µM), the Activity (Rattus norvegicus [3]) was 0.331 nmol and the inhibition in vivo at 20 mg/kg (Rattus norvegicus [4]) was 80.9%. For the same compound, the MIC (Staphylococcus aureus) was 10 µg/mL (≈ 26.2 µM), the MIC (Escherichia coli) was 10 µg/mL (≈ 26.2 µM) and the Activity (Mus musculus) was 53.61%.

For `COc1ccc(-c2cc(=O)c3cc(CCl)ccc3o2)cc1`, the MIC (Penicillium citrinum) was > 100 µg/mL, the inhibition in vivo at 20 mg/kg (Rattus norvegicus [2]) was 32.2% and the MIC (Rhizopus arrhizus) was 10 µg/mL (≈ 33.3 µM). For the same compound, the inhibition in vivo at 20 mg/kg (Rattus norvegicus [4]) was 38.7%, the MIC (Staphylococcus aureus) was 10 µg/mL (≈ 33.3 µM) and the MIC (Escherichia coli) was 50 µg/mL (≈ 166 µM).

`OC(Cn1cncn1)(Cn1cncn1)c1ccc(F)cc1F` [FLUCONAZOLE] showed an MIC (Penicillium citrinum) of 6.25 µg/mL (≈ 20.4 µM) and an MIC (Rhizopus arrhizus) of 6.25 µg/mL (≈ 20.4 µM).

Work on `CC(C)Cc1ccc(C(C)C(=O)O)cc1` (stereo unspecified) [IBUPROFEN] yielded an Activity (Rattus norvegicus [1]) of 0.9 and an Activity (Mus musculus) of 65.06%.

`CCn1cc(C(=O)O)c(=O)c2cc(F)c(N3CCNCC3)cc21` [NORFLOXACIN] was tested, and the MIC (Staphylococcus aureus) was 6.25 µg/mL (≈ 19.6 µM) and the MIC (Escherichia coli) was 6.25 µg/mL (≈ 19.6 µM).
